This is an account of results in PMC9285861 (Biomacromolecules, 2019).

Like-named read-outs stand apart in the source and are kept apart here.

One series in a line: Reverse phase HPLC. Format: physicochemical. To be noted: Figure S2.
A further series can be described thus: Thioflavin T. Format: physicochemical. Particulars: 50 μM Aβ, 100 μM ThT, 37 °C, without plasma proteins, Ex/Em 440/485 nm, triplicate.
The test system of the next series is monocytes. The series is described as follows: Blood cell association of ThT-labeled Aβ by flow cytometry, monocytes. Particulars: 1 h, triplicate. Format: cell-based, human. The method in brief:
(§1)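 Heparinised whole blood, or blood washed five times in PBS (950g, 10 min) and resuspended in serum-free RPMI 1640, given ThT-labeled test peptide oligomers or fibrils at 5, 10, 15 μM, 1 h at 4 and 37 °C, triplicate. RBCs lysed; antibody staining 1 h on ice; 1% formaldehyde fixation; flow cytometry with populations gated by CD3, CD14, CD56, CD19, Lin1/HLA-DR, SSC-A.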
(In flow cytometry, cells or beads pass a laser one at a time.)

A further series concerns dendritic cells (DCs). The series is described as follows: Blood cell association of ThT-labeled Aβ by flow cytometry, dendritic cells. The format is cell-based, human. Particulars: 1 h. The method in brief:
as §1

In another series the test system is granulocytes. Briefly: Blood cell association of ThT-labeled Aβ by flow cytometry, granulocytes. The format is cell-based, human. Particulars: 1 h. The method in brief: as §1
Another series has as its system NK cells. Briefly: Blood cell association of ThT-labeled Aβ by flow cytometry, NK cells. Particulars: especially with plasma proteins, 1 h. Format: cell-based, human. The method in brief: as §1
The next series concerns B cells. The series is described as follows: Blood cell association of ThT-labeled Aβ by flow cytometry, B cells. To be noted: 1 h. The format is cell-based, human. In a few lines: as §1
For series [1], the system named is Human monocytic THP-1 cells. The series is described as follows: LSPR immunoassay of cytokine secretion, THP-1 cells. The format is cell-based. To be noted: 37 °C, 2 h incubation, 5, 10, 15 μM, LSPR read-out.
Series [2] concerns human immune cell lines (T cells, B cells, or THP-1 cells). The series is described as follows: LSPR immunoassay of cytokine secretion, immune cell lines. The format is cell-based. Particulars: for effect of plasma proteins on immune responses (cytokine secretion): 37 °C, human plasma versus RPMI-1640 medium, all three types of immune cells. The method in brief:
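Jurkat T (RPMI-1640, 200 μg/mL […], 10% FBS), EBV-transformed B lymphoblasts and THP-1 (50 μM mercaptoethanol) cells at 1 × 10^6 cells/mL in human plasma proteins or RPMI-1640 took test peptide oligomers or fibrils, 5, 10, 15 μM final, 2 h at 4 and 37 °C. TNF and IL-6 in medium measured on antibody–gold nanorod LSPR chips via calibration curves; triplicate.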

The subject of series [3] is SH-SY5Y neuroblastoma cells. To be noted: 20 μM Aβ, 15 h, triplicate, ± SD.
For a further series, the system named is SH-SY5Y neuronal cells. Particulars: 20 μM Aβ, 2 h.
The subject of the next series is T cells. The series is described as follows: Blood cell association of ThT-labeled Aβ by flow cytometry, T cells. Format: cell-based, human. Particulars: 1 h. In a few lines: as §1
Where [4] appears, read: 5 μM, with plasma proteins, triplicate ± SD.
[5] abbreviates: 5 μM, without plasma proteins, triplicate ± SD.
Setting [6] is: 10 μM, with plasma proteins, triplicate ± SD.
The mark [7] stands for this setting: 10 μM, without plasma proteins, triplicate ± SD.
Where [8] appears, read: 15 μM, with plasma proteins, triplicate ± SD.
[9] abbreviates: 15 μM, without plasma proteins, triplicate ± SD.

In the case of “AIAEGDSHVLKEGAY-MEIFDVQGHVFGGKIFRVVDLGSHNVA [AβO]”, the “hydrophobicity by RP-HPLC” value in “Reverse phase HPLC” is “slightly hydrophobic”. The “time to saturation phase of ThT fibrillization kinetics” value in the series “Thioflavin T” was ~ 60 h. For the same substance, the association with monocytes in the series on monocytes (all concentrations (5, 10, 15 μM), all conditions) is given as 90–100%. The “association with DCs” value in the series with dendritic cells (DCs) (in the absence of plasma proteins, range over 5-15 μM) was 78–85%; in the series on dendritic cells (DCs) (whole blood cells (with plasma proteins), range over 5-15 μM), 69–93%. The association with granulocytes with granulocytes (with and without plasma proteins (no considerable difference)) was 80–90%. The “association with NK cells” value with NK cells is reported as “very low association”. Besides, the “change of association with B cells from whole blood to washed cells” value in the series on B cells (3 concentrations (5, 10, 15 μM)) was “slightly decreased”. In series [1], the “pro-inflammatory cytokine secretion (TNF, IL-6) of THP-1 cells” value was “prominent pro-inflammatory cytokine secretion”. For the same substance, the “effect of plasma proteins on immune responses (cytokine secretion)” value in [2] is given as “mostly promoted”. Further, in series [2] (2 h incubation, LSPR sensor), the “expression of cytokines IL-6 and TNF by immune cells” value is given as “significant expression”. Besides, the “cytotoxicity (PI-positive cells)” value is 30 ± 2% in [3] (with plasma proteins) and 39 ± 2.6% in series [3] (without plasma proteins). In addition, the “cell membrane damage by HIM” value with SH-SY5Y neuronal cells (with plasma proteins) is “damage was reduced”; with SH-SY5Y neuronal cells (without plasma proteins), “significant damage including membrane deformation and blebbing”.
Turning to “AIAEGDSHVLKEGAY-MEIFDVQGHVFGGKIFRVVDLGSHNVA [Aβf]”, the “hydrophobicity by RP-HPLC” value in the series “Reverse phase HPLC” is on record as “varying hydrophobicity”. The association with monocytes is reported as 60–80% in the series on monocytes (high concentrations) and 20–40% in the series with monocytes (low concentrations). In addition, the “association with T cells” value in the series on T cells (5 μM, without plasma proteins (washed blood), triplicate ± SD) is 5.2 ± 0.1%; in the series on T cells (10 μM, without plasma proteins (washed blood), triplicate ± SD), 38.2 ± 3.2%; in the series with T cells (15 μM, without plasma proteins (washed blood), triplicate ± SD), 51.8 ± 1.5%; in the series with T cells (with plasma proteins (whole blood)), less than 10%. The “association with DCs” value with dendritic cells (DCs) (setting [4]) came out at 11.1 ± 3.7%; in the series with dendritic cells (DCs) (setting [5]) it was 38.2 ± 3.3%; with dendritic cells (DCs) (setting [6]), 35 ± 0.7%; with dendritic cells (DCs) (setting [7]), 69.2 ± 3.1%; in the series with dendritic cells (DCs) (setting [8]) it was 56.5 ± 13%; in the series with dendritic cells (DCs) (setting [9]), 71.2 ± 6.4%. The association with granulocytes in the series with granulocytes (setting [4]) was determined as 7.0 ± 2.9%; in the series with granulocytes (setting [5]), 11.7 ± 0.4%; in the series on granulocytes (setting [6]) it was 21.6 ± 1.2%; in the series with granulocytes (setting [7]), 38.5 ± 5.4%; in the series on granulocytes (setting [8]), 35.7 ± 2.6%; in the series on granulocytes (setting [9]), 51.8 ± 3.1%. Further, in the series with NK cells, the “association with NK cells” value is reported as “no association”. For the same substance, the “association with B cells” value in the series on B cells (10 μM, whole blood as the sentence is printed, triplicate ± SD) was 36.6 ± 6.0%; with B cells (15 μM, whole blood as the sentence is printed, triplicate ± SD), 57.1 ± 0.9%; in the series with B cells (3 concentrations (5, 10, 15 μM), washed cells as the sentence is printed) it was “below 5%”. In series [2], the “effect of plasma proteins on immune responses (cytokine secretion)” value was “overall suppressed immune responses”. Also, the entries for the “cytotoxicity (PI-positive cells)” value in series [3] (with plasma proteins) and in series [3] (without plasma proteins) were “not affected by plasma proteins” and 13%, respectively. Also, the “cell membrane damage by HIM” value in the series with SH-SY5Y neuronal cells (with plasma proteins) and with SH-SY5Y neuronal cells (without plasma proteins) was “no damage was evident” throughout.
As to “AIAEGDSHVLKEGAY-MEIFDVQGHVFGGKIFRVVDLGSHNVA [Aβm, reference compound]”, the “time to saturation phase of ThT fibrillization kinetics” value in “Thioflavin T” is listed as ~ 60 h.
